# Screening results as filed in PubChem.
# MEKK2mut PB1 HTS – signal of MEK5 binding to mutant human MEKK2 PB1 domain; percent response, % at 10 µM; actives 0.35% (n = 290,000); bead flow cytometry, Alexa488-MEK5 binding to MEKK2 mutant; in the data active = percent response above about 24%, passing the limit was not always enough
# Rce1 inh – blocks yeast Ras-converting enzyme | Q03530 | yeast membranes, quenched prenylated peptide cleavage fluorescence | calls only | actives 0.27% (n = 290,000) | AID 2563;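 active = fall in fluorescence gain of 50% or more versus controls, with final raw signal at or below 3038400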;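 also: plate controls were neutral control wells for no effect and wells lacking membranes for full effect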
# Target sequence (Q03530 whole entry, looked up): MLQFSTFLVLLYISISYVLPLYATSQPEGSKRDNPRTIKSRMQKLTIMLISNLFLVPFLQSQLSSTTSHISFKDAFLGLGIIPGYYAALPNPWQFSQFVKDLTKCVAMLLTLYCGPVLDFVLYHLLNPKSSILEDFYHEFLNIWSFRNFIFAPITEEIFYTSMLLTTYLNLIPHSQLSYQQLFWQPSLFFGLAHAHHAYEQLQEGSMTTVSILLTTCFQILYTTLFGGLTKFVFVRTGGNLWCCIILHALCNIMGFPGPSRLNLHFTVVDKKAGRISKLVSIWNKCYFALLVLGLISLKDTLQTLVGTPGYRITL
# MEKK2wt PB1 HTS – raises or lowers MEK5 binding to wildtype human MEKK2 PB1 domain. binding response (% of control), % at 10 µM. Q9Y2U5. actives 1.1% (n = 290,000). bead flow cytometry, Alexa488-MEK5 binding to MEKK2 WT; actives lie on both sides; in the data active = binding response below about 67% or above about 130%
# T cell modulator – modulates CD8 T cell binding to vesicles; 2C CD8+ T cell-vesicle binding, flow cytometry; hits give low values; response (vesicle binding), % at 7 µM; actives 0.068% (n = 330,000);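 active = response, share of CD8 T cells binding vesicles, and their 90th percentile fluorescence all below set limits, cut at about 80% in these data, passing the limit was not always enough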;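 also: values below 100% mean blocked vesicle binding to the CD8+ T cells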
#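 Incubation: binding step 1.5 h, 37 °C, antibody labelling 20 min, ice; system: murine 2C transgenic CD8+ T lymphocytes; technique: cytometric PE anti-B7-1 and Alexa647 anti-CD8 signals after 1% paraformaldehyde fixation; also added: QL9-charged Drosophila Ld/ICAM-1/B7-1 vesicles; control set: naked versus QL9-loaded vesicles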
# MEKK3 PB1 HTS – raises or lowers MEK5 binding to the human MEKK3 PB1 domain; binding response (% of control), % at 10 µM; actives 1.4% (n = 290,000); bead-based flow cytometry, Alexa488-MEK5 binding to MEKK3; actives lie on both sides; 0 = blocked by unlabeled MEK5, 100 = vehicle; AID 1529; Q99759;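 active = binding response more than 3 SD above or below the average of its plate-row segment, actives on both sides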;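 also: Alexa488 bead fluorescence after subtracting the streptavidin-only scavenger bead signal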
# UCH37 DUB inh – inhibitors of human deubiquitinating enzyme UCH37. Q9Y5K5. purified proteasome/UCH37, Ub-AMC cleavage fluorescence. inhibition, % (test concentration not listed). actives 0.33% (n = 330,000). AID 588478;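 active = mean inhibition over replicate wells above about 20%, limit read from the data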;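 also: 0% = compound-free wells with enzyme and 100% = wells lacking proteasome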
# Target sequence (Q9Y5K5 whole entry, looked up): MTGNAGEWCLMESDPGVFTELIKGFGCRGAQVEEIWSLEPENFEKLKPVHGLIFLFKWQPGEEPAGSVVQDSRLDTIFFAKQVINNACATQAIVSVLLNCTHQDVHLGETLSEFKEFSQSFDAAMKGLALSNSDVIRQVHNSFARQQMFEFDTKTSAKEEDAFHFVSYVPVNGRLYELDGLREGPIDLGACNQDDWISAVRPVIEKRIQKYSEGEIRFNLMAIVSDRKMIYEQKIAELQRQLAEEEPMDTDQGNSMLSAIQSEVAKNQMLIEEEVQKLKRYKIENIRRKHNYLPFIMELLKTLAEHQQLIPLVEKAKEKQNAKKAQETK
#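 Material: Human UCH37 enzyme supplied as purified proteasome complex | Schedule: 30 min preincubation with enzyme, 25 min cleavage at room temperature | Detection: AMC fluorescence 355/460 nm | Measure: % inhibition of Ub-AMC cleavage fluorescence | Controls: Wells without proteasome as full block, compound-free enzyme plus substrate as uninhibited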
# MEKK2wt confirm – raises or lowers MEK5 binding to wildtype human MEKK2, retest; shares compounds with MEKK3 PB1 HTS; bead flow cytometry, Alexa488-MEK5 binding to MEKK2 WT; actives lie on both sides; binding response (% of control), % at 10 µM; actives 2.4% (n = 5,900); AID 1892; in the data active = binding response below about 16% or above about 210%; inactive = in between
# MEKK2mut confirm – signal of MEK5 binding to mutant human MEKK2, retest. shares compounds with MEKK3 PB1 HTS. bead flow cytometry, Alexa488-MEK5 binding to MEKK2 mutant. percent response, % at 10 µM. actives 2% (n = 5,900). AID 1893; in the data active = percent response mostly above about 71%, no sharp cut-off; inactive = mostly below about 38%;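 also: higher means compound restores mutant binding toward wildtype level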
# MEKK3-MEK5 inh – confirmation of inhibitors of MEK5 binding to human MEKK3 | binding response (% of control), % at 10 µM | bead flow cytometry, Alexa488-MEK5 binding to MEKK3; hits give low values | AID 1894 | actives 1.8% (n = 5,900) | shares compounds with MEKK3 PB1 HTS;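 active = binding response below 72% of control, or above a set upper limit, though filed actives all read lower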;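 also: 100% = DMSO only wells and 0% = binding blocked by excess unlabeled MEK5; lower values mean stronger disruption of MEK5 binding to MEKK3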
# * = called active by the depositor; i = inactive; · = not tested or not shown; [ ] = another dose, or the depositor's remark. An excerpt weighted towards active compounds, which were near 2.5% of everything screened.
SMILES,MEKK2mut PB1 HTS,Rce1 inh,MEKK2wt PB1 HTS,T cell modulator,MEKK3 PB1 HTS,UCH37 DUB inh,MEKK2wt confirm,MEKK2mut confirm,MEKK3-MEK5 inh
CCc1ccc(Nc2n[n+](-c3ccccc3)c(-c3cc(OC)c(OC)cc3Br)s2)cc1,77.0*,i,194.0*,i,112.0,-0.2,225.0*,75.0*,109.0
O=C(CCc1nnc(CCCc2ccccc2)o1)NCCc1ccccc1,-6.0,i,98.0,171.0,99.0,0.6,·,·,·
CCOC(=O)C(CC)C(C)=NNC(=O)c1ccc([N+](=O)[O-])cc1 (stereo not drawn),·,·,·,·,·,1.9,·,·,·
O=C(Nc1cc(Cl)cc(Cl)c1)C(c1ccccc1)N1CCCCC1 (stereo not drawn),1.0,i,122.0,322.6,153.0*,2.0,118.0,6.0,104.0
CCOC(=O)c1cc(C#N)c(SCC(=O)c2cc(C#N)c(SC)nc2C)[nH]c1=O,-14.0,i,80.0,557.1,74.0*[inhibitor],-14.2,102.0,-4.0,101.0
COc1ccc(CN2CCN(C)CC2)cc1OCc1ccccc1,-9.0,i,82.0,94.9,69.0*[inhibitor],4.6,108.0,7.0,108.0
Cc1csc2sc(-c3ccnc(SCC(=O)NCc4ccccc4)n3)c(C)c12,27.0,i,112.0,448.2,130.0*,·,103.0,-2.0,102.0
Cc1ccsc1/C=C(\C#N)C(=O)NCc1ccco1,4.0,i,103.0,952.8,128.0*,3.0,107.0,9.0,109.0
CCNc1nc(NCC)nc(NN=C(C)c2ccc(OC)cc2)n1,·,·,·,·,·,2.1,·,·,·
NS(=O)(=O)c1ccc(N=Nc2c(O)c(C(=O)O)cc3ccccc23)cc1,-39.0,i,69.0,237.0,65.0*[inhibitor],11.3,96.0,-4.0,98.0
CCOCCCNCC(O)c1ccccc1 (stereo not drawn),2.0,i,116.0,378.0,162.0*,-1.4,94.0,-10.0,96.0
CCOC(=O)C1CCN(C(=O)C2CCN(c3nc4ccc(OC)cc4s3)CC2)CC1,7.0,i,118.0,500.7,122.0*,-0.3,110.0,8.0,108.0
Cc1cc(Cl)ccc1OCC(=O)NN=Cc1ccc(OC2OC(CO)C(O)C(O)C2O)cc1 (stereo not drawn),·,·,·,·,·,3.6,·,·,·
c1cc2c(cc1C1CCCCC1)c1c3n2CCCNC3CCC1 (stereo not drawn),18.0,i,165.0*,238.9,93.0,-0.6,157.0,25.0,104.0
CC(=NNC(=O)C(=O)Nc1cccc(Cl)c1)c1ccncc1,·,·,·,·,·,-2.4,·,·,·
CC(=NOC(=O)c1c(-c2c(F)cccc2Cl)noc1C)c1cnccn1,·,·,·,·,·,5.2,·,·,·
COC(=O)[C@@H]1CC[C@H](C)[C@@H](c2ccc(C)cc2)N1C(=O)c1ccc(C=NO[C@@H](C)CN2CCCCc3nc(C)c(C)cc32)cc1,·,·,·,·,·,1.8,·,·,·
CC(=NNC(=S)NCc1ccccc1)c1ccc2c(c1)OCCO2,·,·,·,·,·,3.4,·,·,·
OC(COc1ccccc1Cl)CN1CCN(CC(O)COc2ccccc2Cl)CC1 (stereo not drawn),35.0*,i,150.0*,393.3,109.0,5.3,155.0,27.0,104.0
CC(=NNc1ccccn1)c1ccc(Br)s1,·,·,·,·,·,3.6,·,·,·
COc1ccc(/C=C/CN2CCCC(C(=O)c3ccc(OC)c(F)c3)C2)cc1 (stereo not drawn),20.0,i,140.0*,684.4,105.0,-0.4,126.0,11.0,104.0
COc1ccc(NC(=S)NN=C2CCCc3c(C)cc(C)cc32)cc1,·,·,·,·,·,3.3,·,·,·
COc1ccc(C(C)NCCC(c2ccc(OC(C)C)cc2)c2ccccc2OC)cc1 (stereo not drawn),45.0*,i,194.0*,119.4,110.0,0.0,180.0,44.0,109.0
CC12CC3(C)CC(C)(C1)CC(C(=O)Nc1nn[nH]n1)(C2)C3,-14.0,i,87.0,327.4,81.0*[inhibitor],-0.1,91.0,-4.0,99.0
COc1cccc(C=NNC(=O)NC2CCCCC2)c1O,·,·,·,·,·,-4.9,·,·,·
SMILES,MEKK2mut PB1 HTS,Rce1 inh,MEKK2wt PB1 HTS,T cell modulator,MEKK3 PB1 HTS,UCH37 DUB inh,MEKK2wt confirm,MEKK2mut confirm,MEKK3-MEK5 inh
Oc1ccc(Cl)cc1C=NCCc1ccccc1,0.0,i,100.0,107.4,129.0*,-0.3,101.0,-2.0,96.0
O=S(=O)(N=C(Nc1cc(N2CCOCC2)ncn1)c1ccccc1)c1ccccc1,·,·,·,·,·,-11.5,·,·,·
N#CC(C#N)=CC1=C2OC(c3ccccc3)=CC(c3ccccc3)=C2CCC1,-12.0,i,72.0*[inhibitor],511.8,74.0*[inhibitor],5.5,75.0,-3.0,77.0
O=C(O)c1ccc(O)c(O)c1,2.0,·,93.0,370.1,105.0,2.4,·,·,·
COc1ccc(C=NNC2=NCCCCC2)cc1,·,·,·,·,·,5.1,·,·,·
CCOc1ccc(C(C)=NN2C(=O)C(CC(=O)Nc3ccc(OC)cc3[N+](=O)[O-])SC2=Nc2cccc(C)c2C)cc1 (stereo not drawn),·,·,·,·,·,10.2,·,·,·
